Series [1] has as its system Aorta. The series can be described thus: Vasorelaxant activity in Wistar rat endothelium-denuded thoracic aortic rings assessed as inhibition of phenylephrine-induced contraction at 200 uM. It is filed as functional, tissue-based.
Series [2] has as its system Aorta. The series can be described thus: Vasorelaxant activity in Wistar rat endothelium-intact thoracic aortic rings assessed as inhibition of phenylephrine-induced contraction at 200 uM. It is filed as functional.
Series [3] concerns Aorta. Briefly: Vasorelaxant activity in Wistar rat endothelium-denuded thoracic aortic rings assessed as inhibition of phenylephrine-induced contraction. It is filed as functional, tissue-based.
A short description of series [4]: Cytotoxicity against rat A7r5 cells assessed as reduction of cell viability at 50 uM after 24 hrs by MTT assay. It is filed as cell-based. The note with it: a7r5, 24 h. The procedure, abridged:
(§1)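 A7r5 embryonic rat aorta smooth muscle cells seeded at 20 × 10^3/cm^2 and incubated overnight. Compounds added with DMSO (1%) for 24 h; untreated cells served as negative control. MTT solution (5 mg/ml in PBS) added, 2 h at 37 C, absorbance read at 540 nm. Viability = A(treatment)/A(negative control) × 100%. Mean ± S.E.M of at least 5 experiments.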
(Formazan colour is commonly taken as a measure of viable cells.)

Series [5] in a line: Cytotoxicity against rat A7r5 cells assessed as reduction of cell viability at 25 uM after 24 hrs by MTT assay. It is filed as cell-based. The note with it: a7r5, 24 h. Put shortly:
as §1

Series [6] relates to Aorta. Briefly: Vasorelaxant activity in Wistar rat endothelium-intact thoracic aortic rings assessed as inhibition of phenylephrine-induced contraction. It is filed as functional, tissue-based.
For series [7], the system named is Aorta. Briefly: Vasorelaxant activity in Wistar rat endothelium-denuded thoracic aortic rings assessed as inhibition of phenylephrine-induced contraction relative to endothelium-intact thoracic aortic rings in presence of 1 uM of acetylcholine. It is filed as functional.

The structures appear in SMILES notation. pEC50: −log10 of the molar value. Calls of active or inactive are those of the source. The rule behind the calls is not given here.

For the compound `Cn1c(=O)c2cccc(Cl)c2c(=O)n1CCN`, the inhibition (as a rule, the relative decrease from the control value, in per cent) in series [1] is “inactive”. The inhibition at 200 µM in series [2] is 50%.

For the compound `Cn1c(=O)c2cccc(Cl)c2c(=O)n1CCCNC(=O)OC(C)(C)C`, the pEC50 – broadly, the negative decadic logarithm of the EC50, by convention in mol/L – in series [3] is 4.74; in series [6] it was 5.32. Also, the Activity entry in series [4] is reported as “Toxic”; in series [5], “Non-toxic”.

With `Cn1c(=O)c2cccc(Cl)c2c(=O)n1CCCN=[N+]=[N-]`, the pEC50 in series [3] is 5.13; in series [6], 5.37. Further, the Activity entry in series [4] is given as “Toxic”; in series [5] it was “Non-toxic”.

Take `Cn1c(=O)c2c(Cl)cccc2c(=O)n1CCCBr`: the pEC50 in series [3] is 4.57; in series [6] it was 5.18.

`Cn1[nH]c(=O)c2cccc(Cl)c2c1=O`: the inhibition entry in series [1] and in series [2] was “inactive” throughout.

With `Cn1c(=O)c2ccccc2c(=O)n1CCBr`, the pEC50 in series [3] is 5.07; in series [6], 5.77.

Regarding `Cn1c(=O)c2ccccc2c(=O)n1CCN`, the inhibition result in series [1] was “inactive”. In addition, in series [2], the inhibition at 200 µM turned out to be 50%.

Turning to `Cn1c(=O)c2c(Cl)cccc2c(=O)n1CCCN`, the negative-log EC50 (pEC50) in series [3] was 4.52; in series [6], 5.07. Moreover, the “inhibition (INH)” value in series [7] turned out to be 53.6%.

With `NNc1nncc2ccccc12` [HYDRALAZINE], the pEC50 was 2.88 in series [3] and 2.93 in series [6].

As to `Cn1c(=O)c2ccccc2c(=O)n1CCCN=[N+]=[N-]`, the pEC50 in series [3] is 5.43; in series [6] it was 5.63.

Consider `Cn1c(=O)c2cccc(Cl)c2c(=O)n1CCNC(=O)OC(C)(C)C`, for which the values for the pEC50 in series [3] and in series [6] were 4.88 and 5.46, respectively. The Activity result in series [4] is on record as “Toxic”; in series [5], “Non-toxic”.

With `Cn1c(=O)c2c(Cl)cccc2c(=O)n1CCN=[N+]=[N-]`, the pEC50 in series [3] was 4.88; in series [6], 5.39.

For the compound `Cn1[nH]c(=O)c2c(Cl)cccc2c1=O`, the inhibition result in series [1] and in series [2] was “inactive” throughout.

`Cn1[nH]c(=O)c2ccccc2c1=O`: the inhibition result in series [1] and in series [2] was “inactive” each time.

Consider `Cn1c(=O)c2c(Cl)cccc2c(=O)n1CCCNC(=O)OC(C)(C)C`, for which the pEC50 in series [3] was 5.31; in series [6] it was 5.67. Moreover, the values for the Activity entry in series [4] and in series [5] were “Toxic” and “Non-toxic”, respectively.

With `Nc1cc(-c2ccncc2)c[nH]c1=O` [INAMRINONE], the pEC50 in series [3] is 4.55; in series [6] it was 4.77.

Take `Cn1c(=O)c2cccc(Cl)c2c(=O)n1CCN=[N+]=[N-]`: the figures for the negative logarithm of the EC50 (pEC50) in series [3] and in series [6] were 4.88 and 5.20, respectively.

`Cn1c(=O)c2ccccc2c(=O)n1CCN=[N+]=[N-]`: the negative logarithm of the EC50 (pEC50) in series [3] is 4.80; in series [6], 5.00.

`Cn1c(=O)c2c(Cl)cccc2c(=O)n1CCBr`: the results for the pEC50 in series [3] and in series [6] were 4.49 and 5.13, respectively.

Turning to `Cn1c(=O)c2cccc(Cl)c2c(=O)n1CCBr`, the pEC50 in series [3] was 4.70; in series [6], 5.10.

In the case of `Cn1c(=O)c2ccccc2c(=O)n1CCCBr`, the results for the pEC50 in series [3] and in series [6] were 4.81 and 5.51, respectively.

Turning to `Cn1c(=O)c2cccc(Cl)c2c(=O)n1CCCN`, in series [1], the inhibition entry is “inactive”. Moreover, the pEC50 in series [6] was 4.35.

`CN1C(=O)CN=C(c2ccccc2)c2cc(Cl)ccc21` [DIAZEPAM]: the pEC50 in series [3] is 4.11; in series [6], 4.16.

`Cn1c(=O)c2c(Cl)cccc2c(=O)n1CCN`: in series [1], the inhibition entry was “inactive”. Moreover, the pEC50 in series [6] was 4.31.

For the compound `Cn1c(=O)c2ccccc2c(=O)n1CCCNC(=O)OC(C)(C)C`, the negative-log EC50 (pEC50) in series [3] is 4.63; in series [6], 5.40.

With `Cn1c(=O)c2cccc(Cl)c2c(=O)n1CCCBr`, the results for the pEC50 in series [3] and in series [6] were 5.17 and 5.47, respectively.

Regarding `Cn1c(=O)c2c(Cl)cccc2c(=O)n1CCNC(=O)OC(C)(C)C`, the negative-log EC50 (pEC50) was 5.25 in series [3] and 5.60 in series [6]. The Activity result is reported as “Toxic” in series [4] and “Non-toxic” in series [5].

For `Cn1c(=O)c2ccccc2c(=O)n1CCCN`, the inhibition result in series [1] is “inactive”. For the same compound, the inhibition at 200 µM in series [2] was 50%.

On to `Cn1c(=O)c2c(Cl)cccc2c(=O)n1CCCN=[N+]=[N-]`, for which the pEC50 was 4.93 in series [3] and 5.63 in series [6].

With `Cn1c(=O)c2ccccc2c(=O)n1CCNC(=O)OC(C)(C)C`, the pEC50 in series [3] was 4.84; in series [6], 5.61.

(Values after ChEMBL document CHEMBL3286337, “Synthesis, biological evaluation and structure-activity relationships of new phthalazinedione derivatives with vasorelaxant activity” (Eur J Med Chem, 2014).)
